Here are results for nine compounds from ChEMBL document CHEMBL3259568 (Bioorg Med Chem, 2014).

The test system of data set [1] is Rattus norvegicus. Briefly: Acute antiinflammatory activity in albino rat assessed as inhibition of carrageenan-induced paw edema at 10 mg/kg, po administered 1 hr followed by carrageenan challenge measured at 4 hrs by plethysmometric analysis relative to control. It counts as functional. The procedure, abridged:
(§1)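 Male albino rats (170–220 g), fasted ≥12 h with water, six per group. Oral dosing in 0.5% sodium CMC (control 1 ml vehicle), then 1 h later subplantar 0.05 ml of 1% carrageenan into left hind footpad. […] Mean ± SEM, ANOVA/Dunnett.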
(The carrageenan paw model is a standard test of acute inflammation.)

Data set [2] concerns Rattus norvegicus. In words: Acute antiinflammatory activity in albino rat assessed as inhibition of carrageenan-induced paw edema at 10 mg/kg, po administered 1 hr followed by carrageenan challenge measured at 2 hrs by plethysmometric analysis relative to control. It counts as functional. The procedure, abridged:
as §1

The subject of data set [3] is Mus musculus. In words: Acute toxicity in albino mouse assessed as effect on general behavioral profile at 2000 mg/kg, po measured for 3 hrs. It counts as organism-based. Set-up: dose 2000 mg/kg, route oral. As to conditions: in vivo. The procedure, abridged:
(§2)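 OECD guideline test. Albino mice of either sex, 20–25 g, six per group, fasted 24 h with water ad libitum. Compounds suspended in 0.5% aqueous sodium CMC and given orally in increasing doses of 10, 20, 100, 200, 1000 and 2000 mg/kg b.w. Animals watched continuously for 3 h for general behavioural, neurological and autonomic profiles, then every 30 min for 3 h, then up to 24 h or until death.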

Data set [4] has as its system Mus musculus. Briefly: Acute toxicity in albino mouse assessed as effect on neurological profile at 2000 mg/kg, po measured for 3 hrs. It is filed as organism-based. More on the design: dose 2000 mg/kg, route oral. As to conditions: in vivo. The procedure, abridged:
as §2

In data set [5] the test system is Mus musculus. In words: Acute toxicity in albino mouse assessed as mortality at 2000 mg/kg, po measured continuously for 3 hrs followed by every 30 mins for next 3 hrs up to 24 hrs. It is filed as organism-based. More on the design: dose 2000 mg/kg, route oral. As to conditions: in vivo. The procedure, abridged: as §2
In data set [6] the test system is Mus musculus. Briefly: Acute toxicity in albino mouse assessed as effect on autonomic profile at 2000 mg/kg, po measured for 3 hrs. It counts as organism-based. Set-up: dose 2000 mg/kg, route oral. As to conditions: in vivo. The procedure, abridged: as §2
For data set [7], the system named is Mus musculus. Briefly: Analgesic activity in albino mouse assessed as protection against glacial acetic acid-induced writhing at 10 mg/kg, po administered 0.5 hrs followed by glacial acetic acid challenge measured for 15 mins relative to control. It is filed as functional. The procedure, abridged:
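Mice (20–25 g) pre-screened 24 h earlier with i.p. 10 ml/kg 0.6% glacial acetic acid; only responders used. Oral dosing as suspension in 0.5% sodium CMC 30 min before acetic acid challenge. Writhing episodes counted for 15 min; group means versus vehicle control; ANOVA with Dunnett test.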

For data set [8], the target named is T1, Prostaglandin G/H synthase 1 (Ovis aries) (UniProt P05979).
T1 sequence (whole entry): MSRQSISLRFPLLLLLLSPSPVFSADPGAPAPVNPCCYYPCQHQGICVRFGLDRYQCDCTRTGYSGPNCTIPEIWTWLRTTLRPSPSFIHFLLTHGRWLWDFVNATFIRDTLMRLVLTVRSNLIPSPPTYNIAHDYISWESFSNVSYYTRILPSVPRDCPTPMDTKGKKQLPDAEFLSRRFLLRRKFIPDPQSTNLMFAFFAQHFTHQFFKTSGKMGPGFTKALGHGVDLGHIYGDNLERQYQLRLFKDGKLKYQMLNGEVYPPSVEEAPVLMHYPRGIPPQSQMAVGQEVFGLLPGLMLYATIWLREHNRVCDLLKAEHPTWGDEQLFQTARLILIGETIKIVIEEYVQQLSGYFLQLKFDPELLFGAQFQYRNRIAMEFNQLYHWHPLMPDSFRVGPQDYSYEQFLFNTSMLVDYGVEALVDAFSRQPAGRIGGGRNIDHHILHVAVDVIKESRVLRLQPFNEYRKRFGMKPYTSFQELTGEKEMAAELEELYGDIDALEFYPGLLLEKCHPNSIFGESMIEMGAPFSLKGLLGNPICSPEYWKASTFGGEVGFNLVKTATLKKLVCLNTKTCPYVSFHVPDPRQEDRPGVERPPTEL
In words: Inhibition of ovine COX1 peroxidase activity assessed as reduction of PGG2 to PGH2 by measuring oxidized TMPD level at 10 ug/ml by colorimetric assay relative to control.

Data set [9] deals with T2, Prostaglandin G/H synthase 1 (Ovis aries, UniProt P05979).
T2 sequence (P05979 whole entry): T1 sequence (whole entry)
Briefly: Inhibition of ovine COX1 peroxidase activity assessed as reduction of PGG2 to PGH2 by measuring oxidized TMPD level by colorimetric assay.

The subject of data set [10] is Rattus norvegicus. Briefly: Ulcerogenic activity in albino rat stress model assessed as ulcer index at 10 mg/kg, po after 7 hrs. It counts as toxicity, organism-based. Set-up: dose 10 mg/kg, route oral. As to conditions: in vivo. The procedure, abridged: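 Albino rats of either sex (170–250 g), six per group, starved 48 h with water, dosed orally 10 mg/kg in sodium CMC; killed 7 h later. Stomach opened along greater curvature and everted; lesions counted in five size classes (pinpoint to >4 mm) to give ulcer index, reported as min–max range.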

Data set [11] relates to Rattus norvegicus. In words: Antipyretic activity in albino rat assessed as yeast-induced pyrexia at 10 mg/kg, po measured at 2 hrs by telethermometer (reference value: 38.20 degC). It counts as functional. The procedure, abridged: (§3)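 Male albino rats (170–230 g) given s.c. 2.5 ml 20% aqueous baker's yeast; rectal temperature by telethermometer before and at 18 h (taken as 0 h). Rats with 1–2 °C rise, six per group, dosed orally 30 min later (control 1 ml 0.5% sodium CMC). Temperature recorded hourly to 5 h; temperature index = sum of mean changes from 0 h.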

Data set [12] relates to Rattus norvegicus. Briefly: Antipyretic activity in albino rat assessed as yeast-induced pyrexia at 10 mg/kg, po measured at 1 hr by telethermometer (reference value: 38.26 degC). It is filed as functional. The procedure, abridged: as §3
Data set [13] relates to Rattus norvegicus. In words: Antipyretic activity in albino rat assessed as decrease in yeast-induced pyrexia by measuring temperature index at 10 mg/kg, po measured over 5 hrs by telethermometer (reference value: 1.04 degC). It is filed as functional. The procedure, abridged:
as §3

Data set [14] deals with Rattus norvegicus. In words: Antipyretic activity in albino rat assessed as yeast-induced pyrexia at 10 mg/kg, po measured at 3 hrs by telethermometer (reference value: 38.11 degC). It counts as functional. The procedure, abridged:
as §3

Data set [15] has as its system Rattus norvegicus. Briefly: Antipyretic activity in albino rat assessed as yeast-induced pyrexia at 10 mg/kg, po measured at 5 hrs by telethermometer (reference value: 37.89 degC). It is filed as functional. The procedure, abridged: as §3
Data set [16] concerns Rattus norvegicus. Briefly: Antipyretic activity in albino rat assessed as yeast-induced pyrexia at 10 mg/kg, po measured at 4 hrs by telethermometer (reference value: 38 degC). It is filed as functional. The procedure, abridged: as §3

Broadly, the inhibition in vivo is the share of the control response that was lost under treatment. Take `CN(Cn1nc(Cc2ccccc2Nc2c(Cl)cccc2Cl)oc1=S)c1ccccc1`: the inhibition in vivo at 10 mg/kg in data set [1] worked out at 41%; in data set [2], 41.8%. In addition, the Activity entry in [3], in [4], in data set [5] and in data set [6] was “Non-toxic” in each case.
As a reminder, the inhibition is the percentage by which the read-out fell short of the control. As usually defined, the IC50 is the concentration that gives 50% inhibition. For `S=c1oc(Cc2ccccc2Nc2c(Cl)cccc2Cl)nn1CN1CCNCC1`, the inhibition in vivo at 10 mg/kg in [1] was 56.5%; in data set [2], 51.4%. Besides, the Activity result in [3] was “Non-toxic”; in [4], “Non-toxic”; in data set [7] it was 75.9%; in [5], “Non-toxic”; in data set [6], “Non-toxic”. For the same compound, the inhibition in data set [8] worked out at 43.2%. Further, the IC50 in data set [9] is over 50 µM.
`CN1CCN(Cn2nc(Cc3ccccc3Nc3c(Cl)cccc3Cl)oc2=S)CC1`: the UI in data set [10] came to 2.3. Further, the T in data set [11] worked out at 37.94 °C; in data set [12], 37.72 °C; in data set [13] it was 2.81 °C; in data set [14], 37.8 °C; in data set [15], 37.2 °C; in [16], 37.44 °C. For the same compound, the inhibition in vivo at 10 mg/kg is 64.5% in data set [1] and 65.1% in data set [2]. Further, the Activity entry in data set [3] is reported as “Non-toxic”; in data set [4], “Non-toxic”; in data set [7], 77.6%; in data set [5], “Non-toxic”; in data set [6], “Non-toxic”. Besides, in [8], the inhibition amounted to 35.2%. Moreover, the IC50 in data set [9] was over 50 µM.
As to `CC(C(=O)O)c1ccc(-c2ccccc2)c(F)c1` (stereo not given) [FLURBIPROFEN], the UI in data set [10] is reported as 5.9.
As for `S=c1oc(Cc2ccccc2Nc2c(Cl)cccc2Cl)nn1CNC1CCCCC1`, the UI in [10] came to 3.6. In addition, the T in data set [11] was 37.69 °C; in data set [12] it was 37.98 °C; in data set [13] it was 4.38 °C; in data set [14], 37.03 °C; in data set [15], 36.78 °C; in data set [16], 37.79 °C. The inhibition in vivo at 10 mg/kg in [1] came out at 67.5%; in data set [2], 65.9%. The Activity entry in data set [3] was “Non-toxic”; in data set [4], “Non-toxic”; in [7], 77.6%; in [5], “Non-toxic”; in data set [6] it was “Non-toxic”. Also, the inhibition in data set [8] came to 19.6%. Also, the IC50 in data set [9] is over 50 µM.
Take `CC(=O)Oc1ccccc1C(=O)O` [ASPIRIN]: in data set [10], the UI was found to be 4.7.
`CC1CCCCN1Cn1nc(Cc2ccccc2Nc2c(Cl)cccc2Cl)oc1=S` (stereo not given): the inhibition in vivo at 10 mg/kg is 36.6% in [1] and 39.4% in [2]. Also, the Activity result in [3], in data set [4], in [5] and in [6] was “Non-toxic” throughout.
Consider `CC1CCN(Cn2nc(Cc3ccccc3Nc3c(Cl)cccc3Cl)oc2=S)CC1`, for which the inhibition in vivo at 10 mg/kg in data set [1] came out at 33.8%; in [2] it was 36.9%. In addition, the Activity result in [3], in [4], in data set [5] and in [6] was “Non-toxic” each time.
Take `S=c1oc(Cc2ccccc2Nc2c(Cl)cccc2Cl)nn1CN1CCCCC1`: the inhibition in vivo at 10 mg/kg in data set [1] turned out to be 45.9%; in [2] it was 48.3%. Besides, the Activity entry in data set [3] is on record as “Non-toxic”; in data set [4], “Non-toxic”; in [7], 74.1%; in data set [5] it was “Non-toxic”; in data set [6], “Non-toxic”. The inhibition in data set [8] was determined as 30.9%. The IC50 in data set [9] is over 50 µM.
